Measured values from publication PMC9233738 (Bioorganic & medicinal chemistry, 2022).
≈ marks a conversion by molar mass, not a printed value. Entries after “also recorded” stand apart in the source; their conditions may differ. Read-outs that look alike come from different tables or passages of the source.

Assays:
[1] = test system: chloroquine-resistant Dd2 strain; experiment: Antiplasmodial activity against chloroquine-resistant Dd2 strain; format: cell-based, Plasmodium falciparum; conditions: for antimalarial activity / potency (in words): qualitative statement
[2] = test system: HepG2 human hepatoma cells; experiment: Cytotoxicity, HepG2 cells, MTS cell proliferation assay; format: cell-based; conditions: for EC50: read-out: HepG2 EC50; for Selectivity: SI = EC50(HepG2)/EC50(Dd2)
Method in brief: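 HepG2 human hepatoma cells were seeded at 2,500 cells/well and pre-incubated for 24 h. Serial dilutions of test compound (0–40 μM range) were then added, followed by a further 48 h incubation.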

[3] = Aqueous solubility, Biomek FX with pION μSOL evolution software; format: physicochemical; conditions: for solubility: pH 6.5
[4] = Aqueous solubility at pH 2.0, in-house HPLC assay; format: physicochemical

1-(3,4-Difluorophenyl)-2-(1,4-dihydro-2H-spiro[phenanthrene-3,4’-piperidin]-1’-yl)ethan-1-one [Compound 5g]
EC50 ([1]; read-out: Dd2 EC50, chloroquine-resistant Dd2 strain): > 2.5 µM
EC50 ([2]; HepG2 cells, 48 h incubation, MTS, n = 3): > 20 µM
Solubility pH 6.5 ([3]; pH 6.5, Table 6): ^*** (For 20 μM < solubility ≤ 40 μM)

OC(CN1CCC2(CC1)CC(O)c1ccc3ccccc3c1O2)c1ccc(F)c(F)c1 (stereo not shown) [Compound 1]
EC50 ([2]; Homo sapiens, HepG2, 48 h): > 20 µM
Selectivity [2]: >53.3

O=C1CC2(CCN(Cc3ccccc3)CC2)Oc2c1ccc1ccccc21 [Compound 2c, 1’-Benzylspiro[benzo[h]chromene-2,4’-piperidin]-4(3H)-one]
solubility ([4]; aqueous medium at pH 2.0, pH 2): ≥ 80 µM
solubility ([3]; aqueous medium): 40 to 80 µM (≈ 14.3 to 28.6 µg/mL)

O=C1CC2(CCN(CCc3ccccc3)CC2)Oc2c1ccc1ccccc21 [Compound 2d, 1’-Phenethylspiro[benzo[h]chromene-2,4’-piperidin]-4(3H)-one]
solubility ([4]; aqueous medium at pH 2.0, pH 2): ≥ 80 µM
solubility ([3]; aqueous medium): 40 to 80 µM (≈ 14.9 to 29.7 µg/mL)

O=C1CC2(CCN(CCC3CCCCC3)CC2)Oc2c1ccc1ccccc21 [Compound 2e, 1’-(2-Cyclohexylethyl)spiro[benzo[h]chromene-2,4’-piperidin]-4(3H)-one]
Selectivity [2]: > 30
solubility ([4]; aqueous solution, pH 2): 20 to 40 µM (≈ 7.55 to 15.1 µg/mL)
solubility ([3]; aqueous solution): 10 to 20 µM (≈ 3.78 to 7.55 µg/mL)

O=C1CC2(CCN(CCCc3ccccc3)CC2)Oc2c1ccc1ccccc21 [Compound 2f, 1’-(3-Phenylpropyl)spiro[benzo[h]chromene-2,4’-piperidin]-4(3H)-one]
solubility ([4]; aqueous medium at pH 2.0, pH 2): 40 to 80 µM (≈ 15.4 to 30.8 µg/mL)
solubility ([3]; aqueous medium): 20 to 40 µM (≈ 7.71 to 15.4 µg/mL)

O=C(CN1CCC2(CC1)CC(=O)c1ccc3ccccc3c1O2)c1ccc(F)c(F)c1 [Compound 2g, 1’-(2-(3,4-Difluorophenyl)-2-oxoethyl)spiro[benzo[h]chromene-2,4’-piperidin]-4(3H)-one]
solubility ([4]; aqueous solution, pH 2): 40 to 80 µM (≈ 16.9 to 33.7 µg/mL)
solubility ([3]; aqueous solution): 40 to 80 µM (≈ 16.9 to 33.7 µg/mL)

O=C1CC2(CCN(CCc3ccc(F)c(F)c3)CC2)Oc2c1ccc1ccccc21 [Compound 2h, 1’-(3,4-Difluorophenethyl)spiro[benzo[h]chromene-2,4’-piperidin]-4(3H)-one]
solubility ([3]; aqueous solution): 10 to 20 µM (≈ 4.07 to 8.15 µg/mL)

O=C1CC2(CCN(C(=O)Cc3ccc(F)c(F)c3)CC2)Oc2c1ccc1ccccc21 [Compound 2l, 1’-(2-(3,4-Difluorophenyl)acetyl)spiro[benzo[h]chromene-2,4’-piperidin]-4(3H)-one]
antimalarial activity / potency (in words) [1]: completely lost

OC1CC2(CCNCC2)Oc2c1ccc1ccccc21 (stereo not shown) [Compound 3a, 3,4-Dihydrospiro[benzo[h]chromene-2,4’-piperidin]-4-ol]
Selectivity [2]: >54.5
solubility ([4]; aqueous solution, pH 2): 40 to 80 µM (≈ 10.8 to 21.5 µg/mL)

CCN1CCC2(CC1)CC(O)c1ccc3ccccc3c1O2 (stereo not shown) [Compound 3b, 1’-Ethyl-3,4-dihydrospiro[benzo[h]chromene-2,4’-piperidin]-4-ol]
solubility ([4]; aqueous solution, pH 2): 20 to 40 µM (≈ 5.95 to 11.9 µg/mL)
solubility ([3]; aqueous solution): 20 to 40 µM (≈ 5.95 to 11.9 µg/mL)

OC1CC2(CCN(Cc3ccccc3)CC2)Oc2c1ccc1ccccc21 (stereo not shown) [Compound 3c, 1’-Benzyl-3,4-dihydrospiro[benzo[h]chromene-2,4’-piperidin]-4-ol]
solubility ([4]; aqueous medium at pH 2.0, pH 2): 40 to 80 µM (≈ 14.4 to 28.8 µg/mL)
solubility ([3]; aqueous medium): 40 to 80 µM (≈ 14.4 to 28.8 µg/mL)

OC1CC2(CCN(CCc3ccccc3)CC2)Oc2c1ccc1ccccc21 (stereo not shown) [Compound 3d, 1’-Phenethyl-3,4-dihydrospiro[benzo[h]chromene-2,4’-piperidin]-4-ol]
solubility ([4]; aqueous medium at pH 2.0, pH 2): 40 to 80 µM (≈ 14.9 to 29.9 µg/mL)
solubility ([3]; aqueous medium): 40 to 80 µM (≈ 14.9 to 29.9 µg/mL)

OC1CC2(CCN(CCC3CCCCC3)CC2)Oc2c1ccc1ccccc21 (stereo not shown) [Compound 3e, 1’-(2-Cyclohexylethyl)-3,4-dihydrospiro[benzo[h]chromene-2,4’-piperidin]-4-ol]
EC50 ([1]; Plasmodium falciparum, DD2, read-out: Dd2 EC50, chloroquine-resistant Dd2 strain): 0.32 µM
solubility ([4]; aqueous solution, pH 2): 40 to 80 µM (≈ 15.2 to 30.4 µg/mL)
solubility ([3]; aqueous solution): 20 to 40 µM (≈ 7.59 to 15.2 µg/mL)

OC1CC2(CCN(CCCc3ccccc3)CC2)Oc2c1ccc1ccccc21 (stereo not shown) [Compound 3f, 1’-(3-Phenylpropyl)-3,4-dihydrospiro[benzo[h]chromene-2,4’-piperidin]-4-ol]
solubility ([4]; aqueous medium at pH 2.0, pH 2): ≥ 80 µM
solubility ([3]; aqueous medium): ≥ 80 µM

O=C(CN1CCC2(CC1)CC(O)c1ccc3ccccc3c1O2)c1ccc(F)c(F)c1 (stereo not shown) [Compound 3g, 1-(3,4-Difluorophenyl)-2-(4-hydroxy-3,4-dihydrospiro[benzo[h]chromene-2,4’-piperidin]-1’yl)ethanone]
solubility ([4]; aqueous solution, pH 2): 20 to 40 µM (≈ 8.47 to 16.9 µg/mL)
solubility ([3]; aqueous solution): 20 to 40 µM (≈ 8.47 to 16.9 µg/mL)

O=C(Cc1ccc(F)c(F)c1)N1CCC2(CC1)CC(O)c1ccc3ccccc3c1O2 (stereo not shown) [Compound 3l, 2-(3,4-Difluorophenyl)-1-(4-hydroxy-3,4-dihydrospiro[benzo[h]chromene-2,4’-piperidin]-1’yl)ethanone]
antimalarial activity / potency (in words) [1]: lacked antimalarial activity; also recorded: completely lost

O[C@H](CN1CCC2(CC1)C[C@@H](O)c1ccc3ccccc3c1O2)c1ccc(F)c(F)c1 [Compound 3mb]
Selectivity [2]: <7

O[C@@H](CN1CCC2(CC1)C[C@H](O)c1ccc3ccccc3c1O2)c1ccc(F)c(F)c1 [Compound 3mc, (S)-1’-((R)-2-(3,4-Difluorophenyl)-2-hydroxyethyl)-3,4-dihydrospiro[benzo[h]chromene-2,4’-piperidin]-4-ol]
EC50 ([2]; Homo sapiens, HepG2, 48 h): > 20 µM
Selectivity [2]: >15

O[C@H](CN1CCC2(CC1)C[C@H](O)c1ccc3ccccc3c1O2)c1ccc(F)c(F)c1 [Compound 3md, (S)-1’-((S)-2-(3,4-Difluorophenyl)-2-hydroxyethyl)-3,4-dihydrospiro[benzo[h]chromene-2,4’-piperidin]-4-ol]
EC50 ([2]; Homo sapiens, HepG2, 48 h): > 20 µM
Selectivity [2]: > 11

c1ccc2c3c(ccc2c1)CCC1(CCNCC1)O3 [Compound 5a, 3,4-Dihydrospiro[benzo[h]chromene-2,4’-piperidine]]
solubility ([4]; aqueous solution, pH 2): 40 to 80 µM (≈ 10.1 to 20.3 µg/mL)
solubility ([3]; aqueous solution): 20 to 40 µM (≈ 5.07 to 10.1 µg/mL)

c1ccc(CN2CCC3(CCc4ccc5ccccc5c4O3)CC2)cc1 [Compound 5c, 1’-Benzyl-3,4-dihydrospiro[benzo[h]chromene-2,4’-piperidine]]
solubility ([4]; aqueous medium at pH 2.0, pH 2): 20 to 40 µM (≈ 6.87 to 13.7 µg/mL)

c1ccc2c3c(ccc2c1)CCC1(CCN(CCC2CCCCC2)CC1)O3 [Compound 5e, 1’-(2-Cyclohexylethyl)-3,4-dihydrospiro[benzo[h]chromene-2,4’-piperidine]]
solubility ([4]; aqueous solution, pH 2): 40 to 80 µM (≈ 14.5 to 29.1 µg/mL)

Fc1ccc(CCN2CCC3(CCc4ccc5ccccc5c4O3)CC2)cc1F [Compound 5h, 1’-(3,4-Difluorophenethyl)-3,4-dihydrospiro[benzo[h]chromene-2,4’-piperidine]]
solubility ([4]; aqueous solution, pH 2): 20 to 40 µM (≈ 7.87 to 15.7 µg/mL)

OC(CN1CCC2(CCc3ccc4ccccc4c3O2)CC1)c1ccc(F)c(F)c1 (stereo not shown) [Compound 5i, 1-(3,4-Difluorophenyl)-2-(3,4-dihydrospiro[benzo[h]chromene-2,4’-piperidin]-1’-yl)ethanol]
solubility ([4]; aqueous solution, pH 2): 40 to 80 µM (≈ 16.4 to 32.8 µg/mL)

O=C(Cc1ccc(F)c(F)c1)N1CCC2(CCc3ccc4ccccc4c3O2)CC1 [Compound 5j, 2-(3,4-Difluorophenyl)-1-(3,4-dihydrospiro[benzo[h]chromene-2,4’-piperidin]-1’ yl)ethanone]
antimalarial activity / potency (in words) [1]: completely lost

O=C1C[C@@]2(CCCN(CCc3ccc(F)c(F)c3)C2)Oc2c1ccc1ccccc21 [Compound 10c, (R)-1’-(3,4-Difluorophenethyl)spiro[benzo[h]chromene-2,3’-piperidin]-4(3H)-one]
Selectivity [2]: > 30

CCN1CCC[C@@]2(CC(O)c3ccc4ccccc4c3O2)C1 (stereo partly drawn) [Compound 11a, (2R)-1’-Ethyl-3,4-dihydrospiro[benzo[h]chromene-2,3’-piperidin]-4-ol]
EC50 ([2]; Homo sapiens, HepG2, 48 h): > 20 µM
Selectivity [2]: >28.8
